Measurements: ChEMBL document CHEMBL1287742, “Synthetic pseudopterosin analogues: A novel class of antiinflammatory drug candidates” (2010)
Several values for one entry are separate records, joined by “and”; a condition that tells them apart may be missing. Equal values may be shown once. Activity calls are given as the source filed them. The calls are words filed in the database; no cut-off is given here.

System: Mus musculus
Assay: Antiinflammatory activity in mouse assessed as inhibition of PMA-induced ear edema at 25 ug/ear administered topically as single dose after PMA challenge and measured after 3 hrs and 20 mins
Assay type: functional
Conditions: in the assay text read “simultaneously with PMA” for “after PMA challenge”
Outline: (§1)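 Mouse ear edema: test compound applied topically in acetone to the inside pinna of the left ear together with PMA (2 µg/ear), under brief halothane anesthesia. Right ears received acetone only. Five mice per group. After 3 h 20 min the mice were euthanized and a 6 mm central ear biopsy was weighed. Edema was taken as the left-minus-right weight difference, expressed as % inhibition versus the PMA-only control group.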

**Q.** `C[C@@H]1O[C@@H](Oc2cc3c4c(c2O)C(=O)CCC4CCC3)[C@@H](O)[C@H](O)[C@@H]1O` (some centres not stated) was tested. Which inhibition did it give?
**A.** inactive

**Q.** Which “inhibition (INH)” value does the source give for `C[C@@H]1O[C@@H](Oc2cc3c4c(c2O)C(C)(C)CCC4CCC3)[C@@H](O)[C@H](O)[C@@H]1O` (some centres not stated) here?
**A.** 38%

**Q.** For `C[C@@H]1O[C@@H](Oc2cc3c4c(c2O)CCCC4CCC3)[C@@H](O)[C@H](O)[C@@H]1O` (some centres not stated), which “inhibition (INH)” value is on record?
**A.** 34%

**Q.** With `Cc1c(O)c(O[C@@H]2O[C@@H](C)[C@@H](O)[C@@H](O)[C@@H]2O)c2c3c1CCCC3CCC2` (some centres not stated) as the molecule, how does the “inhibition (INH)” value read?
**A.** 49%

**Q.** How did the “inhibition (INH)” value turn out when `Oc1cc2c3c(c1OC1OC[C@@H](O)[C@H](O)[C@H]1O)CCCC3CCC2` (some centres not stated) was run?
**A.** 37%

**Q.** How did the “inhibition (INH)” value turn out when `C[C@@H]1CC[C@@H]2CCCc3cc(O[C@@H]4O[C@@H](C)[C@@H](O)[C@@H](O)[C@@H]4O)c(O)c1c32` (relative stereo) was run?
**A.** 50%

**Q.** For `CC(C)=C[C@H]1C[C@H](C)[C@H]2CC[C@H](C)c3c(O[C@@H]4OC[C@@H](O)[C@H](O)[C@H]4O)c(O)c(C)c1c32` [PSEUDOPTEROSIN A], which “inhibition (INH)” value is on record?
**A.** 70%

**Q.** How did the “inhibition (INH)” value turn out when `C[C@@H]1O[C@@H](Oc2cc3c4c(c2O)[C@@H](C)CC[C@@H]4CCC3)[C@@H](O)[C@H](O)[C@@H]1O` (relative stereo) was run?
**A.** 58%

**Q.** `Oc1c(OC2OC[C@@H](O)[C@H](O)[C@H]2O)cc2c3c1CCCC3CCC2` (some centres not stated) was tested. Which “inhibition (INH)” value did it give?
**A.** 44%

**Q.** For `C[C@@H]1O[C@@H](Oc2c(O)c(C(F)(F)F)c3c4c2CCCC4CCC3)[C@@H](O)[C@H](O)[C@@H]1O` (some centres not stated), which “inhibition (INH)” value is on record?
**A.** 45% and 53%

**Q.** With `C[C@@H]1OC(Oc2c(O)cc3c4c2CCCC4CCC3)[C@@H](O)[C@H](O)[C@@H]1O` (some centres not stated) as the molecule, how does the “inhibition (INH)” value read?
**A.** 24%

System: Mus musculus
Assay: Antiinflammatory activity in mouse assessed as effective dose per ear for inhibition of PMA-induced ear edema
Assay type: functional
Conditions: not given
Outline: as §1

**Q.** `CC(C)=C[C@H]1C[C@H](C)[C@H]2CC[C@H](C)c3c(O[C@@H]4OC[C@@H](O)[C@H](O)[C@H]4O)c(O)c(C)c1c32` [PSEUDOPTEROSIN A] was tested. Which ED50 did it give?
**A.** 12 µg
